Reference: ChEMBL document CHEMBL1955776, “Synthesis and biological evaluation of sulfonyl acrylonitriles as novel inhibitors to peritoneal carcinomatosis” (Bioorg Med Chem Lett, 2012)
Activity calls are given as the source filed them. The calls are words filed in the database; no cut-off is given here.

Columns and labels:
[1] = Antitumor activity against human SU86 cells co-cultured with mesothelial cell monolayers using D-luciferin as substrate at 10 uM by firefly luciferase reporter gene assay relative to control; type: functional
How it was run: (§1)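 Luciferase-tagged cancer cells were treated in suspension at a final 10 μM, then overlaid on confluent mesothelial monolayers. Adherent surviving cells were read by D-luciferin bioluminescence, taken as living cell number. Efficacy = luminescence with analog / luminescence with DMSO; mean ± SEM, n = 3.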

[2] = tested on: A2780; assay: Antitumor activity against human A2780 cells co-cultured with mesothelial cell monolayers using D-luciferin as substrate at 10 uM by firefly luciferase reporter gene assay relative to control; type: functional; how it was run: as §1
[3] = tested on: SK-OV-3; assay: Antitumor activity against human SKOV3 cells co-cultured with mesothelial cell monolayers using D-luciferin as substrate at 10 uM by firefly luciferase reporter gene assay relative to control; type: functional; how it was run: as §1
[4] = tested on: BXPC-3; assay: Antitumor activity against human BxPC3 cells co-cultured with mesothelial cell monolayers using D-luciferin as substrate at 10 uM by firefly luciferase reporter gene assay relative to control; type: functional; how it was run: as §1
[5] = tested on: SK-OV-3; assay: Antitumor activity against human SKOV3 cells co-cultured with mesothelial cell monolayers by firefly luciferase reporter gene assay; type: functional, cell-based
How it was run: (§2)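 Co-culture implantation model: cancer cells carrying a constitutive firefly luciferase plasmid were held in suspension with analog, then overlaid on confluent mesothelial cell monolayers. Cells that adhered and survived were read by bioluminescence with D-luciferin. IC50 values came from concentration–response runs and are reported as mean ± SEM.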

[6] = Antitumor activity against human SU86 cells co-cultured with mesothelial cell monolayers by firefly luciferase reporter gene assay; type: functional, cell-based; how it was run: as §2
[7] = tested on: A2780; assay: Antitumor activity against human A2780 cells co-cultured with mesothelial cell monolayers by firefly luciferase reporter gene assay; type: functional, cell-based; how it was run: as §2
[8] = tested on: BXPC-3; assay: Antitumor activity against human BxPC3 cells co-cultured with mesothelial cell monolayers by firefly luciferase reporter gene assay; type: functional, cell-based; how it was run: as §2
[9] = tested on: SK-OV-3; assay: Induction of apoptosis in human SKOV3 cells co-cultured with mesothelial cell monolayers assessed as PARP cleavage at 7.5 uM after 5 hrs by Western blot analysis; type: functional, cell-based
[10] = tested on: Mus musculus; assay: Toxicity in human A2780 cells xenografted nu/nu mouse at 5 mg/kg, ip administered every 3 days for 14 days; type: organism-based; set-up: dose 5 mg/kg, route intraperitoneal; conditions: in vivo
How it was run: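 Body weight was followed in athymic female nu/nu mice carrying IP A2780-luc cells and given 5 mg/kg IP in 4:1 PEG400:EtOH, starting 4 h before cell injection and repeated every three days over 14 days.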

[11] = tested on: A2780; assay: Antitumor activity against human A2780 cells xenografted in nu/nu mouse peritoneal carcinomatosis model assessed as inhibition of intraperitoneal implantation at 5 mg/kg, ip administered every 3 days for 14 days by luciferase reporter gene assay; type: functional, organism-based; set-up: dose 5 mg/kg
How it was run: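 Athymic 5-week-old female nu/nu mice were randomized to 5 mg/kg drug IP or an equal volume of vehicle (4:1 PEG400:EtOH), given 4 h before IP injection of 1.5 × 10^6 A2780-luc cells, then every three days for 14 days. Implants were imaged weekly by bioluminescence after IP D-luciferin. Day-14 abdominal signal was compared with vehicle controls.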

[12] = molecular target: CASP8 and FADD-like apoptosis regulator (Homo sapiens) (UniProt O15519); assay: Inhibition of cFLIP-L in human SKOV3 cells assessed as restoration of death receptor signaling-mediated apoptosis; type: cell-based; conditions: SK-OV-3
[13] = molecular target: CASP8 and FADD-like apoptosis regulator (Homo sapiens) (UniProt O15519); assay: Inhibition of cFLIP-L in human BxPC3 cells assessed as restoration of death receptor signaling-mediated apoptosis; type: cell-based; conditions: BXPC-3
[14] = molecular target: CASP8 and FADD-like apoptosis regulator (Homo sapiens) (UniProt O15519); assay: Inhibition of cFLIP-L in human A2780 cells assessed as restoration of death receptor signaling-mediated apoptosis; type: cell-based
[15] = molecular target: CASP8 and FADD-like apoptosis regulator (Homo sapiens) (UniProt O15519); assay: Inhibition of cFLIP-L in human SU86 cells assessed as restoration of death receptor signaling-mediated apoptosis; type: cell-based

Sequence of CASP8 and FADD-like apoptosis regulator (Homo sapiens) (O15519 whole entry, looked up): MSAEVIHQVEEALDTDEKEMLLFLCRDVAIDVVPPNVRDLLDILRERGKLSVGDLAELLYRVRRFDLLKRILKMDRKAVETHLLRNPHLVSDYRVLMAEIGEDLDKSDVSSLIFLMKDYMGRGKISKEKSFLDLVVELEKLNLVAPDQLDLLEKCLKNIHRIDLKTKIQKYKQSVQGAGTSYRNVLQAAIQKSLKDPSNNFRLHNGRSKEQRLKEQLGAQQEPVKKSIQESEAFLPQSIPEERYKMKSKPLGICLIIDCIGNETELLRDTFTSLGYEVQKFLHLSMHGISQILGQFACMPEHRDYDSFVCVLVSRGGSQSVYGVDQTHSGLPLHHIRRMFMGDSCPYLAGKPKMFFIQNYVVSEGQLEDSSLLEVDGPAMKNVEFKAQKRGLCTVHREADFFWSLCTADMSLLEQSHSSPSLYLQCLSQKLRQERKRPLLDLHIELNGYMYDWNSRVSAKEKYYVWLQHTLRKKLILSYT

| IC50 [5] [µM] | IC50 [6] [µM] | IC50 [7] [µM] | IC50 [8] [µM] | SMILES | Ratio [1] | Ratio [2] | Ratio [3] | Ratio [4] | Activity [9] | Activity [10] | inhibition [11] | inhibition [12] | inhibition [13] | inhibition [14] | inhibition [15] |
| --- | --- | --- | --- | --- | --- | --- | --- | --- | --- | --- | --- | --- | --- | --- | --- |
|  |  |  |  | CC(C)(C)c1ccc(S(=O)(=O)/C=C/c2ccccc2)cc1 | 0.97 | 1.13 | 1.17 | 1.01 |  |  |  |  |  |  |  |
| 10.9 | 7.3 | 2.4 | 4.1 | COc1cccc(NC(=O)C(C)(C)c2ccc(S(=O)(=O)/C=C/C#N)cc2)c1 | 0.65 | 0.55 | 0.98 | 0.62 | Active |  |  |  |  |  |  |
|  |  |  |  | C#CCNC(=O)C(C)(C)c1ccc(S(=O)(=O)/C=C/C#N)cc1 | 0.65 | 0.63 | 0.93 | 0.64 |  |  |  |  |  |  |  |
|  |  |  |  | CC(C)(C)c1ccc(S(=O)(=O)/C=C/C(N)=O)cc1 | 0.59 | 0.77 | 0.5 | 0.44 |  |  |  |  |  |  |  |
| 7.6 | 5.9 | 2.6 | 3.7 | CC(C)(C)c1ccc(S(=O)(=O)/C=C/C#N)cc1 [BAY-11-7085] | 0.13 | 0.04 | 0.32 | 0.07 | Active | Non-toxic | Active | Active | Active | Active | Active |
|  |  |  |  | CC(C)(C(=O)O)c1ccc(S(=O)(=O)/C=C/C#N)cc1 | 0.89 | 1.08 | 1.07 | 0.92 |  |  |  |  |  |  |  |
| 12.9 | 7.6 | 3.3 | 4.2 | CC(C)CNC(=O)C(C)(C)c1ccc(S(=O)(=O)/C=C/C#N)cc1 | 0.29 | 0.05 | 0.47 | 0.24 | Active | Non-toxic | Active |  |  |  |  |
|  |  |  |  | CC(C)(C(=O)N1CCCCC1)c1ccc(S(=O)(=O)/C=C/C#N)cc1 | 0.51 | 0.08 | 0.51 | 0.25 |  |  |  |  |  |  |  |
|  |  |  |  | CC(C)(C(=O)N1CCOCC1)c1ccc(S(=O)(=O)/C=C/C#N)cc1 | 0.94 | 0.66 | 1.01 | 0.85 |  |  |  |  |  |  |  |
| 11.4 | 8.7 | 3.4 | 4.1 | CC(C)(C(=O)NCc1ccc(Cl)cc1)c1ccc(S(=O)(=O)/C=C/C#N)cc1 | 0.43 | 0.15 | 0.63 | 0.27 | Active |  |  |  |  |  |  |
|  |  |  |  | C=CS(=O)(=O)c1ccc(C(C)(C)C)cc1 | 0.8 | 1.16 | 1.05 | 0.84 |  |  |  |  |  |  |  |
|  |  |  |  | CCOC(=O)/C=C/S(=O)(=O)c1ccc(C(C)(C)C)cc1 | 0.52 | 0.39 | 0.67 | 0.2 |  |  |  |  |  |  |  |
|  |  |  |  | CC(C)(C(=O)NCc1ccccn1)c1ccc(S(=O)(=O)/C=C/C#N)cc1 | 0.29 | 0.05 | 0.47 | 0.24 |  |  |  |  |  |  |  |
|  |  |  |  | C/C=C/S(=O)(=O)c1ccc(C(C)(C)C)cc1 | 0.99 | 1.15 | 1.08 | 0.99 |  |  |  |  |  |  |  |
|  |  |  |  | CC(C)(C)c1ccc(S/C=C/C#N)cc1 | 1.03 | 1.06 | 0.92 | 1.08 |  | Non-toxic | inactive |  |  |  |  |
|  |  |  |  | CN1CCN(C(=O)C(C)(C)c2ccc(S(=O)(=O)/C=C/C#N)cc2)CC1 | 0.95 | 0.95 | 1.09 | 0.98 |  |  |  |  |  |  |  |
| 9.9 | 7.5 | 2.7 | 4.1 | CC(C)(C(=O)Nc1ccccc1)c1ccc(S(=O)(=O)/C=C/C#N)cc1 | 0.52 | 0.17 | 0.55 | 0.22 | Active | Non-toxic | Active |  |  |  |  |
|  |  |  |  | CC(C)(C(=O)NC1CCCCC1)c1ccc(S(=O)(=O)/C=C/C#N)cc1 | 0.43 | 0.2 | 0.6 | 0.22 |  |  |  |  |  |  |  |
